Several values for one entry are separate records, joined by “and”; a condition that tells them apart may be missing. Identical values can stand only once.
These compounds were tested on Fibroblast (assay: Multiplex assay against human fibroblast). Settings: 12 h, 1 µM, compound concentration 1 uM.
Type: toxicity, cell-based
Procedure, shortened: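 At seeding, live cells were stained with Hoechst33342, BioTracker Green Microtubule Cytoskeleton Dye, MitoTracker Red and Annexin V Alexa Fluor 680. After compound addition they were imaged on a CQ1 microscope at 37°C and 5% CO2, and CellPathfinder machine-learning gating sorted them into Hoechst high-intensity objects or normal cells, with normal cells further split into healthy, pyknosed or fragmented nuclei and pyknosed cells into mitotic or apoptotic. Tubulin, mitochondrial-mass and membrane-permeability phenotypes are given as per cents of cells with healthy nuclei.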

Compound	Population Apoptotic (%)	Population Fragmented Nuclei (%)	Population Healthy Nuclei (%)	Population Hoechst High Intensity Objects (%)	Population Membrane Permeable-Phenotype (%)	Population Mitochondria Different-Phenotype (%)	Population Mitotic Cells (%)	Population Normal (%)	Population Pyknosed Nuclei (%)	Population Tubulin-Different-Phenotype (%)
CN(C)CCCc1cc(C(=O)Nc2ccc(-c3ccncc3)cc2)ccc1O.Cl.Cl	31% and 44%	15% and 22%	65% and 52%	4% and 2%	0% and 4%	7% and 4%	68% and 55%	95% and 97%	18% and 24%	22% and 40%
CC(F)(F)CN1CCOc2c(nn(-c3ccccc3Cl)c2-c2ccc(Cl)cc2)C1=O	42% and 31%		66% and 48%	0%	1%	4% and 10%	57% and 68%	99% and 93%	15% and 25%	61%
COc1ccc2c(c1)C(C(=O)N(Cc1ccc(N(C)C)cc1)c1ccc(C(C)C)cc1)CCC2.Cl (stereo unspecified)	57% and 45%	15% and 20%	72% and 55%	1% and 5%	1% and 5%	7% and 15%	42% and 54%	98% and 94%	11% and 23%	22% and 57%
CCCCC(=O)N(Cc1ccc(-c2ccccc2-c2nnn[nH]2)cc1)[C@H](C(=O)O)C(C)C	45% and 44%	9% and 21%	74% and 54%	4% and 3%	0% and 8%	0% and 6%	54% and 55%	95% and 96%	16% and 24%	20% and 36%

Same assay, conditions: 12 h, 1 µM, compound concentration 1 uM

Compound	Total Cell Count
CN(C)CCCc1cc(C(=O)Nc2ccc(-c3ccncc3)cc2)ccc1O.Cl.Cl	122 and 120
CC(F)(F)CN1CCOc2c(nn(-c3ccccc3Cl)c2-c2ccc(Cl)cc2)C1=O	125 and 122
COc1ccc2c(c1)C(C(=O)N(Cc1ccc(N(C)C)cc1)c1ccc(C(C)C)cc1)CCC2.Cl (stereo unspecified)	163 and 138
CCCCC(=O)N(Cc1ccc(-c2ccccc2-c2nnn[nH]2)cc1)[C@H](C(=O)O)C(C)C	143 and 156

Same assay, conditions: 12 h, 10 µM, compound concentration 10 uM

Compound	Population Apoptotic (%)	Population Fragmented Nuclei (%)	Population Healthy Nuclei (%)	Population Hoechst High Intensity Objects (%)	Population Membrane Permeable-Phenotype (%)	Population Mitochondria Different-Phenotype (%)	Population Mitotic Cells (%)	Population Normal (%)	Population Pyknosed Nuclei (%)	Population Tubulin-Different-Phenotype (%)
CN(C)CCCc1cc(C(=O)Nc2ccc(-c3ccncc3)cc2)ccc1O.Cl.Cl	68% and 48%	33% and 31%	58% and 51%	7% and 4%	0% and 4%	15% and 6%	31% and 51%	92% and 95%	7% and 17%	43% and 45%
CC(F)(F)CN1CCOc2c(nn(-c3ccccc3Cl)c2-c2ccc(Cl)cc2)C1=O	47% and 30%		66% and 53%	1% and 5%	0% and 2%	19% and 8%	52% and 70%	98% and 94%	17% and 15%	49% and 57%
COc1ccc2c(c1)C(C(=O)N(Cc1ccc(N(C)C)cc1)c1ccc(C(C)C)cc1)CCC2.Cl (stereo unspecified)	58% and 53%	17% and 38%	69% and 51%	1% and 2%	0% and 6%	12% and 14%	41% and 46%	98% and 97%	13% and 10%	67% and 77%
CCCCC(=O)N(Cc1ccc(-c2ccccc2-c2nnn[nH]2)cc1)[C@H](C(=O)O)C(C)C	37%	20% and 27%	56% and 42%	0% and 3%	3% and 11%	3% and 11%	62%	100% and 96%	22% and 29%	23% and 51%

Same assay, conditions: 12 h, 10 µM, compound concentration 10 uM

Compound	Total Cell Count
CN(C)CCCc1cc(C(=O)Nc2ccc(-c3ccncc3)cc2)ccc1O.Cl.Cl	305 and 236
CC(F)(F)CN1CCOc2c(nn(-c3ccccc3Cl)c2-c2ccc(Cl)cc2)C1=O	109 and 134
COc1ccc2c(c1)C(C(=O)N(Cc1ccc(N(C)C)cc1)c1ccc(C(C)C)cc1)CCC2.Cl (stereo unspecified)	181 and 148
CCCCC(=O)N(Cc1ccc(-c2ccccc2-c2nnn[nH]2)cc1)[C@H](C(=O)O)C(C)C	106 and 130

Same assay, conditions: 24 h, 1 µM, compound concentration 1 uM

Compound	Population Apoptotic (%)	Population Fragmented Nuclei (%)	Population Healthy Nuclei (%)	Population Hoechst High Intensity Objects (%)	Population Membrane Permeable-Phenotype (%)	Population Mitochondria Different-Phenotype (%)	Population Mitotic Cells (%)	Population Normal (%)	Population Pyknosed Nuclei (%)	Population Tubulin-Different-Phenotype (%)
CN(C)CCCc1cc(C(=O)Nc2ccc(-c3ccncc3)cc2)ccc1O.Cl.Cl	30% and 37%	16% and 22%	66% and 50%	1% and 4%	2% and 1%	3% and 7%	70% and 62%	98% and 95%	17% and 27%	25% and 45%
CC(F)(F)CN1CCOc2c(nn(-c3ccccc3Cl)c2-c2ccc(Cl)cc2)C1=O	61% and 64%		65% and 52%	1% and 4%	1%	2% and 10%	38% and 36%	98% and 95%	15% and 20%	75%
COc1ccc2c(c1)C(C(=O)N(Cc1ccc(N(C)C)cc1)c1ccc(C(C)C)cc1)CCC2.Cl (stereo unspecified)	55%	11% and 19%	77% and 59%	1% and 3%	0% and 2%	5% and 11%	44%	98% and 96%	11% and 20%	25% and 41%
CCCCC(=O)N(Cc1ccc(-c2ccccc2-c2nnn[nH]2)cc1)[C@H](C(=O)O)C(C)C	66% and 38%	15% and 21%	70% and 52%	0% and 2%	1% and 2%	2% and 1%	33% and 61%	99% and 97%	14% and 25%	17% and 25%

Same assay, conditions: 24 h, 1 µM, compound concentration 1 uM

Compound	Total Cell Count
CN(C)CCCc1cc(C(=O)Nc2ccc(-c3ccncc3)cc2)ccc1O.Cl.Cl	119 and 111
CC(F)(F)CN1CCOc2c(nn(-c3ccccc3Cl)c2-c2ccc(Cl)cc2)C1=O	119 and 129
COc1ccc2c(c1)C(C(=O)N(Cc1ccc(N(C)C)cc1)c1ccc(C(C)C)cc1)CCC2.Cl (stereo unspecified)	156 and 136
CCCCC(=O)N(Cc1ccc(-c2ccccc2-c2nnn[nH]2)cc1)[C@H](C(=O)O)C(C)C	146 and 145

Same assay, conditions: 24 h, 10 µM, compound concentration 10 uM

Compound	Population Apoptotic (%)	Population Fragmented Nuclei (%)	Population Healthy Nuclei (%)	Population Hoechst High Intensity Objects (%)	Population Membrane Permeable-Phenotype (%)	Population Mitochondria Different-Phenotype (%)	Population Mitotic Cells (%)	Population Normal (%)	Population Pyknosed Nuclei (%)	Population Tubulin-Different-Phenotype (%)
CN(C)CCCc1cc(C(=O)Nc2ccc(-c3ccncc3)cc2)ccc1O.Cl.Cl	47% and 42%	30% and 31%	63% and 53%	6% and 4%	0% and 5%	11% and 5%	52% and 57%	93% and 95%	5% and 14%	40% and 42%
CC(F)(F)CN1CCOc2c(nn(-c3ccccc3Cl)c2-c2ccc(Cl)cc2)C1=O	33% and 35%		65% and 54%	0% and 1%	0% and 6%	26% and 10%	66% and 64%	99% and 98%	10% and 14%	58% and 60%
COc1ccc2c(c1)C(C(=O)N(Cc1ccc(N(C)C)cc1)c1ccc(C(C)C)cc1)CCC2.Cl (stereo unspecified)	50% and 42%	17% and 39%	72% and 55%	3% and 2%	0% and 2%	15% and 12%	50% and 57%	96% and 97%	10% and 4%	63% and 85%
CCCCC(=O)N(Cc1ccc(-c2ccccc2-c2nnn[nH]2)cc1)[C@H](C(=O)O)C(C)C	48% and 35%	18% and 25%	56% and 44%	2% and 4%	0% and 9%	1% and 10%	51% and 64%	97% and 95%	25% and 29%	31% and 65%

Same assay, conditions: 24 h, 10 µM, compound concentration 10 uM

Compound	Total Cell Count
CN(C)CCCc1cc(C(=O)Nc2ccc(-c3ccncc3)cc2)ccc1O.Cl.Cl	339 and 242
CC(F)(F)CN1CCOc2c(nn(-c3ccccc3Cl)c2-c2ccc(Cl)cc2)C1=O	111 and 121
COc1ccc2c(c1)C(C(=O)N(Cc1ccc(N(C)C)cc1)c1ccc(C(C)C)cc1)CCC2.Cl (stereo unspecified)	180 and 148
CCCCC(=O)N(Cc1ccc(-c2ccccc2-c2nnn[nH]2)cc1)[C@H](C(=O)O)C(C)C	110 and 130

Same assay, conditions: 48 h, 1 µM, compound concentration 1 uM

Compound	Population Apoptotic (%)	Population Fragmented Nuclei (%)	Population Healthy Nuclei (%)	Population Hoechst High Intensity Objects (%)	Population Membrane Permeable-Phenotype (%)	Population Mitochondria Different-Phenotype (%)	Population Mitotic Cells (%)	Population Normal (%)	Population Pyknosed Nuclei (%)	Population Tubulin-Different-Phenotype (%)
CN(C)CCCc1cc(C(=O)Nc2ccc(-c3ccncc3)cc2)ccc1O.Cl.Cl	62% and 50%	28% and 23%	59% and 54%	0% and 8%	0% and 1%	1% and 5%	37% and 50%	99% and 91%	12% and 21%	29% and 46%
CC(F)(F)CN1CCOc2c(nn(-c3ccccc3Cl)c2-c2ccc(Cl)cc2)C1=O	56% and 40%		63% and 53%	1% and 4%	4% and 1%		43% and 60%	98% and 95%	11% and 7%	35% and 72%
COc1ccc2c(c1)C(C(=O)N(Cc1ccc(N(C)C)cc1)c1ccc(C(C)C)cc1)CCC2.Cl (stereo unspecified)	66% and 52%	17% and 26%	75% and 61%	1%	1% and 5%	3% and 13%	33% and 47%	98%	6% and 12%	27% and 46%
CCCCC(=O)N(Cc1ccc(-c2ccccc2-c2nnn[nH]2)cc1)[C@H](C(=O)O)C(C)C	80% and 40%	18% and 27%	71% and 51%	6% and 3%	0% and 1%	1% and 3%	20% and 59%	93% and 96%	10% and 21%	17% and 33%

Same assay, conditions: 48 h, 1 µM, compound concentration 1 uM

Compound	Total Cell Count
CN(C)CCCc1cc(C(=O)Nc2ccc(-c3ccncc3)cc2)ccc1O.Cl.Cl	126 and 111
CC(F)(F)CN1CCOc2c(nn(-c3ccccc3Cl)c2-c2ccc(Cl)cc2)C1=O	136 and 135
COc1ccc2c(c1)C(C(=O)N(Cc1ccc(N(C)C)cc1)c1ccc(C(C)C)cc1)CCC2.Cl (stereo unspecified)	180 and 152
CCCCC(=O)N(Cc1ccc(-c2ccccc2-c2nnn[nH]2)cc1)[C@H](C(=O)O)C(C)C	153 and 155

Same assay, conditions: 48 h, 10 µM, compound concentration 10 uM

Compound	Population Apoptotic (%)	Population Fragmented Nuclei (%)	Population Healthy Nuclei (%)	Population Hoechst High Intensity Objects (%)	Population Membrane Permeable-Phenotype (%)	Population Mitochondria Different-Phenotype (%)	Population Mitotic Cells (%)	Population Normal (%)	Population Pyknosed Nuclei (%)	Population Tubulin-Different-Phenotype (%)
CN(C)CCCc1cc(C(=O)Nc2ccc(-c3ccncc3)cc2)ccc1O.Cl.Cl	56% and 51%	28% and 35%	60% and 53%	11% and 2%	0% and 3%	8% and 2%	43% and 48%	88% and 97%	11% and 10%	48% and 39%
CC(F)(F)CN1CCOc2c(nn(-c3ccccc3Cl)c2-c2ccc(Cl)cc2)C1=O	78% and 54%		56% and 54%	1%	0% and 3%		21% and 45%	98%	11% and 7%	57%
COc1ccc2c(c1)C(C(=O)N(Cc1ccc(N(C)C)cc1)c1ccc(C(C)C)cc1)CCC2.Cl (stereo unspecified)	71% and 75%	21% and 45%	71% and 52%	4% and 0%	0% and 3%	8%	28% and 25%	95% and 99%	7% and 2%	71% and 81%
CCCCC(=O)N(Cc1ccc(-c2ccccc2-c2nnn[nH]2)cc1)[C@H](C(=O)O)C(C)C	64% and 57%	28% and 39%	56% and 39%	4%	0% and 7%	5%	35% and 42%	95%	15% and 20%	30% and 69%

Same assay, conditions: 48 h, 10 µM, compound concentration 10 uM

Compound	Total Cell Count
CN(C)CCCc1cc(C(=O)Nc2ccc(-c3ccncc3)cc2)ccc1O.Cl.Cl	321 and 261
CC(F)(F)CN1CCOc2c(nn(-c3ccccc3Cl)c2-c2ccc(Cl)cc2)C1=O	120 and 141
COc1ccc2c(c1)C(C(=O)N(Cc1ccc(N(C)C)cc1)c1ccc(C(C)C)cc1)CCC2.Cl (stereo unspecified)	203 and 174
CCCCC(=O)N(Cc1ccc(-c2ccccc2-c2nnn[nH]2)cc1)[C@H](C(=O)O)C(C)C	112 and 141
